Compound activity as filed in PubChem.
Hits are enriched below; roughly 0.89% of the tested compounds scored in any of these assays.
ABCB6 inh MLPCN = human ABCB6 transporter inhibition; Q9NP58; K562-ABCB6 porphyrin accumulation, flow cytometry, 1 h; stronger effect = lower value; fluorescence ratio to DMSO, % at 10 µM; 360,000 tested, 0.19% active;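 active = fluorescence ratio to DMSO below 75%, the collection mean minus 3 SD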;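 note: signal is porphyrin accumulated inside mitochondria; 100% equals median channel fluorescence of DMSO control wells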
Target sequence (Q9NP58 whole entry, looked up): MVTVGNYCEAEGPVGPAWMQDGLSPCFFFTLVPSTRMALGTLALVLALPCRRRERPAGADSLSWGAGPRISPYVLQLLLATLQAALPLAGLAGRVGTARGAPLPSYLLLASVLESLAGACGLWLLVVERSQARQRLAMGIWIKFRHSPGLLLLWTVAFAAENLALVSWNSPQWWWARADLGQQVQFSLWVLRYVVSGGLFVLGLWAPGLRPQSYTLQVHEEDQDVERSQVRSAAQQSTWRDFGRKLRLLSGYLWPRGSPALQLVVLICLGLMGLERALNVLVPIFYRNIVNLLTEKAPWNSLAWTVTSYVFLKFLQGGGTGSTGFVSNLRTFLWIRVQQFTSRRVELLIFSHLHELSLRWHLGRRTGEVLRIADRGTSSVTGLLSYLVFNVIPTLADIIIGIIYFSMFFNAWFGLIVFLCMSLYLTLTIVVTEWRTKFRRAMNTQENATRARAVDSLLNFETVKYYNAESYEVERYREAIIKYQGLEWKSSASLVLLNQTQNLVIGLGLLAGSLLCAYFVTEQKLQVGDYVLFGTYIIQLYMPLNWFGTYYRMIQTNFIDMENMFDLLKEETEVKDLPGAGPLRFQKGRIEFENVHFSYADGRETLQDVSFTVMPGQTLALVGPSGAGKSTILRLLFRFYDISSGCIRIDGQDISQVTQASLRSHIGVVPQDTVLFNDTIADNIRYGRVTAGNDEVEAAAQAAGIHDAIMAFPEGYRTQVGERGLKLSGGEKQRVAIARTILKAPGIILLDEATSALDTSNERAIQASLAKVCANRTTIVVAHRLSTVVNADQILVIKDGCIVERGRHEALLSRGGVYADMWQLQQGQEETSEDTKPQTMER
iPSC survival up = increases survival of single human iPS cells. hiPSC single-cell survival, ATPlite luminescence; 100% = ROCK inhibitor wells, 0% = DMSO. survival enhancement, % at 20 µM. 360,000 tested, 0.044% active; in the data active = survival enhancement above about 18%;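 note: cells exposed to compounds for 16 hours before the ATP read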
PG9 binder = small molecules binding HIV-1 gp120 antibody PG9. TR-FRET gp120-PG9 antibody binding. inhibition, % at 6.7 µM. 360,000 tested, 0.43% active. AID 624416; in the data active = inhibition above about 8.5%
Arr AP2 block = blocks beta-arrestin peptide binding to AP2 adaptin; inhibition, % at 10 µM; 340,000 tested, 0.31% active; FITC-arrestin peptide / GST-AP2 beads, flow cytometry; AP2 beta2 appendage carries R879A mutation;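 active = inhibition above a set limit, near 3 SD of compounds lacking own fluorescence, cut at about 54% in these data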;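 note: plate controls were DMSO wells for no effect and 5 µM unlabelled arrestin peptide for full effect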
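system = GST-tagged AP2 beta2-adaptin appendage (R879A) on 4 µm glutathione beads | reagent = FITC-labelled arrestin peptide probe, 50 nM final | schedule = compound with beads 12 min RT, then probe 1 h RT | signal = HyperCyt-sampled flow cytometry, FL1 channel, ex 488/em 535 nm | read-out = percent response from loss of bead-bound FITC fluorescence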
PG9 bind confirm = PG9 antibody binding, confirmed. shares compounds with PG9 binder. TR-FRET PG9 antibody binding, biochemical. inhibition, % at 6.7 µM. 1,500 tested, 90% active; in the data active = inhibition above about 9%
PGV04 Ab binding = PGV04 control antibody binding, counter-screen; shares compounds with PG9 binder; TR-FRET PGV04 antibody-gp120 binding, biochemical; inhibition, % at 6.7 µM; 1,500 tested, 95% active; in the data active = inhibition above about 9.5%
PG9 bind DR = small molecules binding HIV-1 gp120 antibody PG9 | AID 651848 | IC50, µM | 95 tested, under 10 active | shares compounds with PG9 binder | TR-FRET PG9 antibody-gp120 binding inhibition; in the data active = IC50 below about 10 µM
PGV04 binding DR = binds control antibody PGV04 in PG9 counter-screen; shares compounds with PG9 binder; TR-FRET binding to control antibody PGV04; IC50, µM; 95 tested, 20% active; AID 651937
PG126 binding DR = binds control antibody PG126 in PG9 counter-screen; IC50, µM; TR-FRET binding to antibody PG126, counterscreen; 95 tested, 20% active; AID 651939; shares compounds with PG9 binder
* marks the source's active call; other numbers are inactive results. Cut-off read from the data, not from the text of the source, unless noted: active = IC50 below about 9 µM; inactive = the rest.

What do the screens show for `CCN(CC)Cc1c(NC(=O)c2ccccc2)sc(C)c1C`?
ABCB6 inh MLPCN: 97; iPSC survival up: -2; PG9 binder: -4; Arr AP2 block: 47

Results for CC(=O)c1c(C)[nH]c(C(=O)Nc2ccc(C)c(S(=O)(=O)Nc3ccc(C)cc3C)c2)c1C ?
ABCB6 inh MLPCN: 92; iPSC survival up: 2; PG9 binder: 11*; Arr AP2 block: -1; PG9 bind confirm: 13*; PGV04 Ab binding: 16*

What do the screens show for `COc1ccc(NC(=O)C2CCCN(S(=O)(=O)c3ccc4[nH]c(=O)ccc4c3)C2)cc1` (stereo not given)?
ABCB6 inh MLPCN: 102; iPSC survival up: 0; PG9 binder: 9.6*; Arr AP2 block: 5; PG9 bind confirm: 18*; PGV04 Ab binding: 26*

What do the screens show for `CCc1nnc(NC(=O)CSc2nc3cc4c(cc3cc2C)OCCO4)s1`?
ABCB6 inh MLPCN: 77; iPSC survival up: -2; PG9 binder: 12*; Arr AP2 block: 36; PG9 bind confirm: 25*; PGV04 Ab binding: 43*

What do the screens show for `Fc1ccc2nc(-c3ccc(CN4CCC(c5nc6ccccc6[nH]5)CC4)cc3)c(-c3ccccc3)nc2c1`?
PG9 binder: -2

How did CCCCNC(=O)C[C@H]1C[C@@]2(C(=O)OC)C(=C[C@H](C(C)(C)C)O[C@@H]2C)N(Cc2ccc3c(c2)OCO3)C1=O do in these assays?
PG9 binder: 0

What do the screens show for `COC(=O)[C@]12C[C@H](CC(=O)NCc3ccccc3)C(=O)N(Cc3ccccc3)C1=C[C@H](C1CCCC1)O[C@@H]2C`?
PG9 binder: 0

Results for CCN(CC(=O)Nc1ccc(NC(C)=O)cc1)C(=O)CSc1ncnc2sc(C)c(C)c12 ?
ABCB6 inh MLPCN: 100; iPSC survival up: 0; PG9 binder: 11*; Arr AP2 block: 13; PG9 bind confirm: 7; PGV04 Ab binding: 24*

What do the screens show for `Cc1ccc2nc(-c3ccco3)c(Cc3ccccc3C(F)(F)F)n2c1`?
PG9 binder: 0

How did CC(=O)c1sc2nc(SCC(=O)NCCc3ccccc3)[nH]c(=O)c2c1C do in these assays?
ABCB6 inh MLPCN: 106; iPSC survival up: 0; PG9 binder: 36*; Arr AP2 block: -3; PG9 bind confirm: 37*; PGV04 Ab binding: 42*

How did CN(C)c1cccc2c(S(=O)(=O)NCC3CCN(C(=O)C(=O)c4cccs4)CC3)cccc12 do in these assays?
PG9 binder: 0

What do the screens show for `CC(NC(=O)C=Cc1ccco1)C(=O)NC(Cc1ccccc1)C(N)=O` (stereo not given)?
PG9 binder: 0

Results for COc1ccccc1C(=O)Nc1ccc2c(C)cc(=O)oc2c1 ?
ABCB6 inh MLPCN: 103; iPSC survival up: 0; PG9 binder: 17*; Arr AP2 block: -14; PG9 bind confirm: 20*; PGV04 Ab binding: 30*

What do the screens show for `CCOc1ccc(/C(O)=C2\C(=O)C(=O)N(c3ccccn3)C2c2ccccc2F)c(C)c1` (stereo not given)?
ABCB6 inh MLPCN: 95; iPSC survival up: -1; PG9 binder: 9.6*; PG9 bind confirm: 22*; PGV04 Ab binding: 32*

Results for CCOC(=O)C1CCCN(C(=O)c2ccc3oc(Cc4ccccc4)nc3c2)C1 (stereo not given) ?
ABCB6 inh MLPCN: 98; iPSC survival up: 0; PG9 binder: 12*; Arr AP2 block: -2; PG9 bind confirm: 5; PGV04 Ab binding: 7

How did Cc1cc2ccccc2n1CCNC(=O)C1CCCCC1 do in these assays?
ABCB6 inh MLPCN: 100; iPSC survival up: 6; PG9 binder: 11*; Arr AP2 block: 6; PG9 bind confirm: 8; PGV04 Ab binding: 8; PG9 bind DR: inactive; PGV04 binding DR: inactive; PG126 binding DR: inactive

Results for Cc1ccc(NC(=O)Cn2cc(S(=O)(=O)c3ccc(C)cc3)c(=O)c3cc(F)ccc32)cc1 ?
ABCB6 inh MLPCN: 99; iPSC survival up: -1; PG9 binder: 13*; Arr AP2 block: 5; PG9 bind confirm: 36*; PGV04 Ab binding: 62*

How did C#CCSc1nc2[nH]ncc2c(=O)[nH]1 do in these assays?
ABCB6 inh MLPCN: 103; iPSC survival up: -1; PG9 binder: -2; Arr AP2 block: 14

What do the screens show for `COc1ccc(-c2cscc2N)cc1`?
PG9 binder: -4

Results for CCOc1ncccc1C(=O)Nc1ccc(Cl)c(S(=O)(=O)N2CCCC2)c1 ?
ABCB6 inh MLPCN: 96; iPSC survival up: 0; PG9 binder: 11*; Arr AP2 block: -1; PG9 bind confirm: 7; PGV04 Ab binding: 10*

How did CCOC(=O)c1sc2nc(C)nc(NCCc3ccc(S(N)(=O)=O)cc3)c2c1C do in these assays?
ABCB6 inh MLPCN: 99; iPSC survival up: 1; PG9 binder: 18*; Arr AP2 block: 17; PG9 bind confirm: 27*; PGV04 Ab binding: 47*

What do the screens show for `COc1ccc(S(=O)(=O)N2CCC(C(=O)NCc3ccccn3)CC2)cc1OC`?
ABCB6 inh MLPCN: 101; iPSC survival up: -1; PG9 binder: 1; Arr AP2 block: 1

Results for O=C(C1=C(O)C(=O)N(CCN2CCOCC2)C1c1cccc(F)c1)c1cc2ccccc2o1 (stereo not given) ?
ABCB6 inh MLPCN: 104; iPSC survival up: 0; PG9 binder: 24*; Arr AP2 block: 21; PG9 bind confirm: 34*; PGV04 Ab binding: 45*

Results for Nc1[nH]c(C(=O)c2ccc(Br)cc2)c(-c2ccc(Cl)cc2)c1C(=O)NCCc1c[nH]c2ccccc12 ?
PG9 binder: -2

What do the screens show for `O=C(CN1C(=O)c2cccc3cccc1c23)N1CCN(c2ccccc2)CC1`?
ABCB6 inh MLPCN: 89; iPSC survival up: -3; PG9 binder: 1; Arr AP2 block: -9

How did COC(=O)C1=C(C)N(CC(C)C)C(=S)NC1c1ccc(Cl)cc1 (stereo not given) do in these assays?
PG9 binder: 0

How did Cc1c(C(=O)Nc2c(F)cccc2F)sc2ncn(CC(=O)N3CCCCC3)c(=O)c12 do in these assays?
ABCB6 inh MLPCN: 99; iPSC survival up: 0; PG9 binder: -1; Arr AP2 block: 25

What do the screens show for `CC1OC2CC(=O)OC2C2=C1C(=O)c1c(O)cccc1C2=O` (stereo not given)?
ABCB6 inh MLPCN: 118; iPSC survival up: 0; PG9 binder: 15*; PG9 bind confirm: 14*; PGV04 Ab binding: 17*
